Data taken from ChEMBL document CHEMBL4043077, “Revisiting Previously Investigated Plants: A Molecular Networking-Based Study of Geissospermum laeve” (J Nat Prod, 2017).
The source made the active and inactive calls. The rule behind the calls is not given here.

Key:
Leishmania donovani [1] = assay: Antiparasitic activity against Leishmania donovani LV9 […] amastigotes infected in mouse RAW264.7 cells assessed induction of parasite cell morphological alteration at 100 uM incubated for 72 hrs by microscopy; format: functional, cell-based
Outline: (§1)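 RAW 264.7 macrophages infected with L. donovani LV9 amastigotes were incubated with compound for 72 h, then examined under the microscope for morphological alteration of the infected cells.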

Plasmodium falciparum = assay: Antiparasitic activity against chloroquine-resistant Plasmodium falciparum FcB1/Columbia infected in human erythrocytes assessed as reduction in [3H]-hypoxanthine incorporation incubated for 24 hrs assay by liquid scintillation spectrometry; format: functional, cell-based
Outline: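 In vitro test of purified alkaloids against the FcB1 strain. Values are the mean ± standard error of three independent experiments.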

Leishmania donovani [2] = assay: Antiparasitic activity against Leishmania donovani LV9 […] amastigotes infected in mouse RAW264.7 cells incubated for 48 hrs by Sybr Green I dye based assay; format: functional, cell-based; details: LV9, RAW264.7, 48 h
Outline: (§2)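 Mean ± standard error of three independent in vitro experiments. Reference drugs: miltefosine for L. donovani LV9, tested on axenic amastigotes and on amastigotes inside RAW 264.7 macrophages; paclitaxel for MRC-5, a human fetal lung fibroblast line.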

MRC5 = assay: Cytotoxic activity against human MRC5 cells incubated for 72 hrs by resazurin dye based spectrophotometry; format: cell-based; details: MRC5, 72 h; outline: as §2
Leishmania donovani [3] = assay: Antiparasitic activity against Leishmania donovani LV9 axenic amastigotes incubated for 72 hrs by resazurin dye based assay; format: functional; details: LV9, 72 h; outline: as §2
Leishmania donovani [4] = assay: Antiparasitic activity against Leishmania donovani LV9 […] amastigotes infected in mouse RAW264.7 cells assessed induction of parasite cell morphological alteration at 12.5 uM incubated for 72 hrs by microscopy; format: functional, cell-based; outline: as §1
Leishmania donovani [5] = assay: Antiparasitic activity against Leishmania donovani LV9 […] amastigotes infected in mouse RAW264.7 cells assessed induction of parasite cell morphological alteration at 50 uM incubated for 72 hrs by microscopy; format: functional, cell-based; outline: as §1
Leishmania donovani [6] = assay: Antiparasitic activity against Leishmania donovani LV9 […] amastigotes infected in mouse RAW264.7 cells assessed induction of parasite cell morphological alteration at 6.25 uM incubated for 72 hrs by microscopy; format: functional, cell-based; outline: as §1

SMILES | Activity (Leishmania donovani [1]) | IC50 (Plasmodium falciparum) [µM] | IC50 (Leishmania donovani [2]) [µM] | IC50 (MRC5) [µM] | IC50 (Leishmania donovani [3]) [µM] | Activity (Leishmania donovani [4]) | Activity (Leishmania donovani [5]) | Activity (Leishmania donovani [6])
CC[C@@]12CCCN3C(=O)C=C(c4ccccc4NC(=O)CC1)[C@]32O | inactive | > 100 | 25 | > 50 | > 100 | – | – | –
CCCCCCCCCCCCCCCCOP(=O)([O-])OCC[N+](C)(C)C [MILTEFOSINE] | – | – | 5.2 | – | 1.4 | Active | – | –
CC(=O)O[C@H]1C(=O)[C@@]2(C)[C@H]([C@H](OC(=O)c3ccccc3)[C@]3(O)C[C@H](OC(=O)[C@H](O)[C@@H](NC(=O)c4ccccc4)c4ccccc4)C(C)=C1C3(C)C)[C@]1(OC(C)=O)CO[C@@H]1C[C@@H]2O [PACLITAXEL] | – | – | – | 0.00052 | – | – | – | –
C/C=C1/C[n+]2ccc3c([nH]c4ccccc43)c2C[C@@H]1[C@@H](C(=O)OC)[C@@H]1OC[C@H]2[C@H]3C[C@@H]4N(CC[C@@]45c4ccccc4N1[C@@H]25)C[C@H]3CC | – | 2.9 | 57.8 | 3 | 51.8 | – | Active | –
CCC1=C(CC(=O)OC)[C@@](OC)(c2nccc3c2[nH]c2ccccc23)OC1=O | inactive | 56 | 59.6 | > 50 | > 100 | – | – | –
CCC1=C(CC(=O)OC)[C@@](O)(c2nccc3c2[nH]c2ccccc23)OC1=O | inactive | 74.2 | 25.7 | > 50 | > 100 | – | – | –
C/C=C1\C[C@H]2[C@@H]([C@@H]3OC[C@H]4[C@H]5C[C@@H]6N(CC[C@@]67c6ccccc6N3[C@@H]47)C[C@H]5CC)[C@@H]3Cc4c([nH]c5ccccc45)[C@H]2N3C1 | – | 1.9 | 4.5 | 0.022 | 9.4 | – | – | Active
